Shown are actives, neighbours in structure and some others; about 0.94% of the full set was active somewhere.
PKA-R2B activ: activates the human PKA-R2B holoenzyme complex; AID 504700; activation, % at 11.4 µM; P22694+P31323; 340,000 tested, 0.079% active; PKA-R2B holoenzyme dissociation, Cy5-IP20 fluorescence polarization; R2B truncated from residue 108, S112A mutant; 0% DMSO only, 100% 113 µM cGMP;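 active = activation above a cutoff set at the mean over all compounds plus 3 SD, cut at about 18% in these data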;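 also: higher means more holoenzyme dissociation and a rise in polarization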
Target sequence (P31323 whole entry, looked up, other chains not shown, the tested form may be a part): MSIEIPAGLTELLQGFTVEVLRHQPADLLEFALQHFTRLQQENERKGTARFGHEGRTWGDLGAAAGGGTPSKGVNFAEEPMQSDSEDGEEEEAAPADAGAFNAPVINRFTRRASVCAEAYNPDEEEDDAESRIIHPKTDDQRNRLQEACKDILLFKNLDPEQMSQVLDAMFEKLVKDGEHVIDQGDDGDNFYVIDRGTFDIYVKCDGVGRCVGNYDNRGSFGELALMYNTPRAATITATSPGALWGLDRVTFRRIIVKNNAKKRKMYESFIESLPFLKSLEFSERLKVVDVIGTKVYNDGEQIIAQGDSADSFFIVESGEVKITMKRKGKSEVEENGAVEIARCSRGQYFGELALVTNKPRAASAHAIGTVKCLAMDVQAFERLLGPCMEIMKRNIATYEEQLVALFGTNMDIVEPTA
PKA-R1A activ: PKA-R1A complex activation | PKA-R1A dissociation, Cy5-IP20 fluorescence polarization; scaled: DMSO 0%, 113 µM cGMP 100% | P00514+P68181 | activation, % at 11.4 µM | AID 504707 | 340,000 tested, 0.083% active;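 active = percent activation above the mean of all tested compounds plus 3 SD, cut at about 19% in these data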;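 also: higher means more PKAc released from R1A so a rise in polarization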
aDG glyco act: increases alpha dystroglycan glycosylation; Pro5-aDG cells, alpha-DG glycosylation AlphaScreen (IIH6); 0% Pro5, 100% B10-LARGE cell signal; 360,000 tested, 0.22% active; AID 624168; activation, % at 10 µM;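 active = activation of at least 8% versus controls, or a plate z-score of at least 8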;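 also: Pro5 are CHO cells carrying HIG-tagged alpha-DG that lacks glycosylation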
UCH37 DUB inh: inhibitors of human deubiquitinating enzyme UCH37. inhibition, % (test concentration not listed). purified proteasome/UCH37, Ub-AMC cleavage fluorescence. AID 588478. 330,000 tested, 0.33% active. Q9Y5K5;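 active = mean inhibition over replicate wells above about 20%, limit read from the data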
Target sequence (Q9Y5K5 whole entry, looked up): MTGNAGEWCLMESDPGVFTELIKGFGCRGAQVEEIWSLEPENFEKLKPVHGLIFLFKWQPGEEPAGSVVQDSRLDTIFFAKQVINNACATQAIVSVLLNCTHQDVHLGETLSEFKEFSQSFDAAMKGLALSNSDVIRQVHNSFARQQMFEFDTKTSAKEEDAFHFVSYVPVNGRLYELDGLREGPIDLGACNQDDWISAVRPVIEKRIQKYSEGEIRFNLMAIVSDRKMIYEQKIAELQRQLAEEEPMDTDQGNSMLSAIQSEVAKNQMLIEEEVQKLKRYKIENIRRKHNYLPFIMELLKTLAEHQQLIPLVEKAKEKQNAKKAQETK
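Material: Human UCH37 enzyme supplied as purified proteasome complex | Schedule: 30 min compound-proteasome preincubation then 25 min substrate reaction, room temperature | Detection: AMC fluorescence from Ub-AMC cleavage, excitation 355 nm, emission 460 nm | Benchmarks: Wells without proteasome as full block, compound-free enzyme plus substrate as uninhibited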
CTSL1 counter: blocks F. hepatica cathepsin L1 in PFM18AAP counter-screen; recombinant F. hepatica cathepsin L1, Z-Leu-Arg-MCA fluorescence; inhibition, % at 5.96 µM; 300,000 tested, 0.49% active;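 active = inhibition above the mean of all tested compounds plus 3 SD, set per screening campaign, cut at about 17% in these data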
Large screens that a line does not name were inactive.

COC(=O)C(NC(=O)CN1C(=O)c2ccccc2C1=O)c1ccc(O)c(OC)c1 (centres undefined)	CTSL1 counter 17
CC(C)CC(NC(=O)/C(=C/c1ccco1)NC(=O)c1ccc(Br)o1)C(=O)O (centres undefined)	CTSL1 counter 23
Cn1cccc1/C=C1/SC(=S)N(CC(=O)O)C1=O	UCH37 DUB inh 23
COC(=O)c1cc(OC)cc(O)c1C(=O)c1c(O)cc(C)cc1O	CTSL1 counter 52
O=C(O)CC1S/C(=N/N=C/c2ccc(-c3ccc(Cl)cc3[N+](=O)[O-])o2)NC1=O (centres undefined)	none (no result: UCH37 DUB inh)
N#Cc1ccc(NC(=O)COC(=O)CNC(=O)C2CCCCC2)cc1	CTSL1 counter 31
OCCC1CN(Cc2nc(-c3ccccc3)cs2)CCN1C1CCCC1 (centres undefined)	none
Cc1ccc(-c2ccc(C=N/N=C3/NC(=O)C(CC(=O)O)S3)o2)c([N+](=O)[O-])c1 (centres undefined)	UCH37 DUB inh 25 (no result: PKA-R2B activ, PKA-R1A activ, aDG glyco act, CTSL1 counter)
C=CCn1c(SCc2nc3c(c(=O)[nH]c(=O)n3CCCC)n2CCC)nnc1-c1ccccc1	UCH37 DUB inh 29
CC(NC(=O)CN1C(=O)c2ccccc2C1=O)c1ccccc1 (centres undefined)	none
Cc1c(C(=O)N2CCOCC2)sc(NC(=O)CCl)c1C#N	CTSL1 counter 17
COC(=O)NN=C1CCCc2c(C)cc(C)cc21	none (no result: PKA-R2B activ, PKA-R1A activ, aDG glyco act, CTSL1 counter)
COc1ccc(C(=O)NN=Cc2cc3ccccc3[nH]c2=S)cc1	none (no result: PKA-R2B activ, PKA-R1A activ, aDG glyco act, CTSL1 counter)
O=C(NN=C/C=C/c1ccc2c(c1)OCO2)c1ccc(F)cc1	none (no result: PKA-R2B activ, PKA-R1A activ, aDG glyco act, CTSL1 counter)
CCNC(=O)C1=C(O)c2sccc2N(C)S1(=O)=O	none
O=C1Nc2ccccc2N2CCCC12 (centres undefined)	CTSL1 counter 71 (no result: PKA-R2B activ, PKA-R1A activ, aDG glyco act, UCH37 DUB inh)
C[C@]12CCC3C(CC[C@H]4CC(O)CC[C@]34C)C1CCC2=NO (some centres undefined)	none (no result: PKA-R2B activ, PKA-R1A activ, aDG glyco act, CTSL1 counter)
c1cncc(-c2cn(C[C@H]3CC[C@@H]([C@@H]4CC[C@H](Cn5cc(-c6cccnc6)nn5)O4)O3)nn2)c1	UCH37 DUB inh 25
CN(C)S(=O)(=O)N1CCC(Oc2cccc(C(=O)NCCC3=CCCCC3)c2)CC1	UCH37 DUB inh 22
CC(C)c1ccc(C2CC(c3ccc(Br)cc3)=NN2C(N)=S)cc1 (centres undefined)	CTSL1 counter 20
CN(C)c1nc(C#N)nc(N2CCOCC2)n1	CTSL1 counter 53
O=C1/C(=N\S(=O)(=O)c2cccs2)C([n+]2ccc(CCCc3ccccc3)cc2)=C([O-])c2ccccc21	none (no result: PKA-R2B activ, PKA-R1A activ)
CCNc1nc(NCC)nc(NN=Cc2ccc(OC)cc2)n1	none (no result: PKA-R2B activ, PKA-R1A activ, aDG glyco act, CTSL1 counter)
COc1ccc(C(CNC(=O)CSc2ccccc2F)N2CCOCC2)cc1 (centres undefined)	none
O=C(CCNC(=O)c1ccccc1Cl)Nc1ccc(Br)c(C(F)(F)F)c1	UCH37 DUB inh 24
COC(CNC(=O)c1ccc2c(c1)ncn2-c1ccc(F)c(F)c1)OC	CTSL1 counter 18
CC1(C)SC(=S)N(N=Cc2ccccc2O)C1N(O)C(=O)Nc1ccccc1 (centres undefined)	none (no result: PKA-R2B activ, PKA-R1A activ, aDG glyco act, CTSL1 counter)
CCc1ccc[n+](-c2[nH]c(=O)sc2C=NNC([S-])=Nc2ccccc2)c1	UCH37 DUB inh 22 (no result: PKA-R2B activ, PKA-R1A activ, aDG glyco act, CTSL1 counter)
C=CCC1CCCC(=NNS(=O)(=O)c2ccc(C)cc2)C1 (centres undefined)	none (no result: PKA-R2B activ, PKA-R1A activ, aDG glyco act, CTSL1 counter)
Cc1ccc(NC(=O)CCl)cc1S(=O)(=O)N1CCCCCC1	CTSL1 counter 58
Cc1ccc(S(=O)(=O)N2CCC(C(=O)NNC(=O)c3ccccc3O)CC2)cc1C	none
CC1CCCCC1=NNc1ccc([N+](=O)[O-])cc1[N+](=O)[O-] (centres undefined)	none (no result: PKA-R2B activ, PKA-R1A activ, aDG glyco act, CTSL1 counter)
CC(C(=O)O)N1C(=O)/C(=C/c2cccn2C)SC1=S (centres undefined)	none
O=c1[nH]c2ccccc2c(=O)n1Cc1ccco1	UCH37 DUB inh 21
COc1ccc(C2=NOC(C)(c3nnc(Cc4ccccc4)o3)C2)cc1 (centres undefined)	UCH37 DUB inh 29
CCOC(=O)c1c(C)oc(=O)c(CC)c1O	none (no result: UCH37 DUB inh, CTSL1 counter)
Nc1ccc(C(=O)NN=Cc2ccc(OC(=O)c3ccccc3Cl)cc2)cc1	none (no result: PKA-R2B activ, PKA-R1A activ, aDG glyco act, CTSL1 counter)
COc1ccc(CCNC(=O)C(=O)NN=Cc2cccs2)cc1OC	none (no result: PKA-R2B activ, PKA-R1A activ, aDG glyco act, CTSL1 counter)
CCCOC(=O)C1=C(C)NC2=C(C(=O)C(C(=O)OC)C(C)C2)C1c1ccc(N(CC)CC)cc1 (centres undefined)	CTSL1 counter 20
O=C1/C(=C/c2ccc(N3CCOCC3)o2)SC(=Nc2ccccc2)N1CCc1c[nH]c2ccccc12	CTSL1 counter 18
CC(C)OC(=O)CN1C(=O)S/C(=C/c2ccc(N3CCCCC3)o2)C1=O	CTSL1 counter 17
COc1cccc(C=NNC(=O)c2ccc(N3CCCC3=O)cc2)c1	none (no result: PKA-R2B activ, PKA-R1A activ, aDG glyco act, CTSL1 counter)
COC(=O)C1CN(S(=O)(=O)c2ccccc2)CCN1S(=O)(=O)c1ccccc1 (centres undefined)	CTSL1 counter 58
C#CCN1C(=O)C(O)(CC(=O)/C=C/C=C/c2ccccc2)c2ccccc21 (centres undefined)	CTSL1 counter 39
CC1(c2nnc(Cc3ccccc3)o2)CC(c2ccncc2)=NO1 (centres undefined)	UCH37 DUB inh 21
CCNc1nc(NCC)nc(NN=Cc2ccc(O)c(O)c2)n1	none (no result: PKA-R2B activ, PKA-R1A activ, aDG glyco act, CTSL1 counter)
CCN(CC)c1ccc(C(=O)O)cc1	none
Cc1ccc(C)c(NC(=O)COC(=O)CNC(=O)C2CCCCC2)c1	none (no result: CTSL1 counter)
CC(NO)C(=NO)c1cccs1 (centres undefined)	none (no result: PKA-R2B activ, PKA-R1A activ, aDG glyco act, CTSL1 counter)
COc1ccccc1OCC(=O)NN=C1CCc2ccccc21	none (no result: PKA-R2B activ, PKA-R1A activ, aDG glyco act, CTSL1 counter)
COC(=O)/C=C1/S/C(=N/NC(=O)c2ccc(OC)cc2)NC1=O	UCH37 DUB inh 25
CC1=CC=CC2=NC(=NS(=O)(=O)c3ccc(F)cc3F)c3ccccc3CN12	none (no result: PKA-R2B activ, PKA-R1A activ, aDG glyco act, CTSL1 counter)
CCN1C(=O)C(O)(CC(=O)/C=C/C=C/c2ccccc2)c2ccccc21 (centres undefined)	CTSL1 counter 22
CCOC(=O)/C(C#N)=C/Nc1ccccc1NS(=O)(=O)c1cccc(C(C)=O)c1	UCH37 DUB inh 26
O=C1NCCN1C(=O)c1ccco1	CTSL1 counter 21
COc1cccc(OCC(O)CN2CCC(CN3C(=O)c4cccc5cccc(c45)C3=O)CC2)c1 (centres undefined)	CTSL1 counter 33
Cc1cccc(NC(=O)COC(=O)CNC(=O)C2CCCCC2)c1	CTSL1 counter 25
CC1(c2nnc(Cc3ccccc3)o2)CC(c2ccc(Cl)cc2)=NO1 (centres undefined)	UCH37 DUB inh 28
COc1cc(C=NNc2ccnc(=O)[nH]2)ccc1O	none (no result: PKA-R2B activ, PKA-R1A activ, aDG glyco act, CTSL1 counter)
Cc1cc2nc3ccc(=[N+](C)C)cc-3sc2cc1N	aDG glyco act 36 (no result: CTSL1 counter)
C/C(C=NNC(=O)Cn1nnnc1N)=C/c1ccc(C(C)C)cc1	none (no result: PKA-R2B activ, PKA-R1A activ, aDG glyco act, CTSL1 counter)
COc1ccc(CCn2c(C)cc(C(=O)CCl)c2C)cc1OC	CTSL1 counter 44
CC(CC(=O)Nc1ccc(Cl)c(Cl)c1)=NNC(N)=S	none (no result: PKA-R2B activ, PKA-R1A activ, aDG glyco act, CTSL1 counter)
COc1cccc(N2C(=O)N(c3ccccc3Cl)C3CS(=O)(=O)CC32)c1 (centres undefined)	CTSL1 counter 17
